Experimental data as given in ChEMBL document CHEMBL1671867, “Novel polymyxin derivatives carrying only three positive charges are effective antibacterial agents” (Antimicrob Agents Chemother, 2008).
Converted amounts (≈) assume the structure as drawn.

Legend:
Acinetobacter baumannii [1] = assay: Antibacterial activity against Acinetobacter baumannii F264 by Etest method in presence of […] NAB739; assay type: functional
Escherichia coli [2] = assay: Antibacterial activity against Escherichia coli by Etest method in presence of 4 ug/ml NAB7061; assay type: functional
Pseudomonas aeruginosa [3] = assay: Antibacterial activity against Pseudomonas aeruginosa ATCC 27853by Etest method in presence of 0.5 ug/ml NAB739; assay type: functional
How it was run: (§1)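 MICs of the antibiotic taken from E-strips on Mueller-Hinton agar, run both with and without peptide. […] Inoculum was prepared per the strip manufacturer, matching CLSI M2-A9.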

Pseudomonas aeruginosa [4] = assay: Antibacterial activity against Pseudomonas aeruginosa ATCC 27853 by Etest method in presence of 4 ug/ml NAB7075; assay type: functional
Escherichia coli [5] = assay: microbe, parasite or virus in culture; settings: ATCC 25992
Acinetobacter baumannii [6] = assay: Antibacterial activity against Acinetobacter baumannii ATCC 19606 by Etest method in presence of 4 ug/ml NAB7070; assay type: functional
Klebsiella pneumoniae [7] = assay: Antibacterial activity against Klebsiella pneumoniae CCUG45421 by Etest method in presence of 4 ug/ml NAB7063; assay type: functional
Proteus vulgaris = assay: Antibacterial activity against Proteus vulgaris ATCC 13315 by Etest method in presence of 4 ug/ml NAB7074; assay type: functional
Escherichia coli [8] = assay: Antibacterial activity against Escherichia coli IH3080 by Etest method in presence of NAB7061; assay type: functional
Klebsiella pneumoniae [9] = assay: Antibacterial activity against Klebsiella pneumoniae ATCC 13883 by Etest method in presence of 2 ug/ml NAB7061; assay type: functional; how it was run: as §1
Escherichia coli [10] = assay: Antibacterial activity against Escherichia coli ATCC […] by Etest method in presence of 2 ug/ml NAB7062; assay type: functional
Escherichia coli [11] = assay: Antibacterial activity against Escherichia coli ATCC 25992 by Etest method; assay type: functional
How it was run: (§2)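 E-strip MIC on Mueller-Hinton agar without added peptide; inoculum per manufacturer, matching CLSI M2-A9.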

Escherichia coli [12] = assay: microbe, parasite or virus in culture; settings: ATCC 25992; remark: listed apart in the source
Enterobacter cloacae [13] = assay: Antibacterial activity against Enterobacter cloacae by Etest method in presence of 4 ug/ml NAB7068; assay type: functional
Pseudomonas aeruginosa [14] = assay: Antibacterial activity against Pseudomonas aeruginosa ATCC 27853by Etest method in presence of […] NAB739; assay type: functional
Enterobacter cloacae [15] = assay: Antibacterial activity against Enterobacter cloacae ATCC 23355 […] by Etest method in presence of 4 ug/ml NAB7064; assay type: functional
Escherichia coli [16] = assay: Antibacterial activity against 5 x 10^5 CFU/ml Escherichia coli ATCC […] by Etest method by Etest in presence of 8 ug/ml NAB7061; assay type: functional
Enterobacter cloacae [17] = assay: Antibacterial activity against Enterobacter cloacae ATCC 23355 by Etest method; assay type: functional; how it was run: as §2

## CO[C@H]1/C=C/O[C@@]2(C)Oc3c(C)c(O)c4c(O)c(c(/C=N/N5CCN(C)CC5)c(O)c4c3C2=O)NC(=O)/C(C)=C\C=C\[C@H](C)[C@H](O)[C@@H](C)[C@@H](O)[C@@H](C)[C@H](OC(C)=O)[C@@H]1C [RIFAMPIN]
Acinetobacter baumannii [1]
  MIC: 0.38 µg/mL
Escherichia coli [2]
  MIC: 0.016 µg/mL
Pseudomonas aeruginosa [3]
  MIC: 32 µg/mL
Pseudomonas aeruginosa [4]
  MIC: 12 µg/mL
Escherichia coli [5]
  MIC: 8 µg/mL (≈ 9.72 µM)
Acinetobacter baumannii [6]
  MIC: 0.094 µg/mL
Klebsiella pneumoniae [7]
  MIC: 2 µg/mL
Proteus vulgaris
  MIC: 1 µg/mL
Escherichia coli [8]
  MIC: ≤ 0.055 µg/mL
Klebsiella pneumoniae [9]
  MIC: 0.25 µg/mL
Escherichia coli [10]
  MIC: 0.064 µg/mL
Escherichia coli [11]
  MIC: 8 µg/mL (≈ 9.72 µM)
Escherichia coli [12]
  MIC: 8 µg/mL (≈ 9.72 µM)
Enterobacter cloacae [13]
  MIC: 0.016 µg/mL
Pseudomonas aeruginosa [14]
  MIC: 32 µg/mL
Enterobacter cloacae [15]
  MIC: 0.008 µg/mL
Escherichia coli [16]
  MIC: 0.006 µg/mL
Enterobacter cloacae [17]
  MIC: 12 µg/mL (≈ 14.6 µM)
